# Assay results as given in ChEMBL document CHEMBL4261556, “Design, Synthesis and Structure-Activity Relationships of (±)-Isochaihulactone Derivatives” (Medchemcomm, 2017).
# Columns and labels:
# KB = assay: Antiproliferative activity against human KB cells after 72 hrs by SRB assay; assay type: functional, cell-based
# How it was run: (§1)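 Cells grown in RPMI-1640 with 2 mM L-glutamine, 25 mM HEPES, 10% FBS, penicillin/streptomycin and amphotericin B. KB-VIN maintained with 100 nM vincristine. Freshly trypsinized cells seeded at 4000–7500 per well, depending on doubling time, together with compounds for 72 h. Fixed in 10% TCA, stained with 0.04% SRB, dye solubilized in 10 mM Tris base, absorbance read at 515 nm.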
# MDA-MB-231 = assay: Antiproliferative activity against human MDA-MB-231 cells after 72 hrs by SRB assay; assay type: functional, cell-based; how it was run: as §1
# [1] = Antiproliferative activity against human KBVIN cells after 72 hrs by SRB assay; assay type: functional, cell-based; how it was run: as §1
# A549 [2] = assay: Antiproliferative activity against human A549 cells after 72 hrs by SRB assay; assay type: functional, cell-based
# A549 [3] = assay: Cell cycle arrest in human A549 cells assessed as accumulation after 24 hrs by propidium iodide staining based flow cytometry; assay type: functional
# How it was run: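 A549 cells seeded at 75 000 per well 24 h before dosing, then treated 24 h at 1× or 3× the IC50 concentration. DMSO and 20 nM combretastatin A-4 served as controls. Floating plus trypsinized cells pooled, fixed in 70% EtOH overnight at –20 °C, stained with propidium iodide 30 min at 37 °C. DNA content analysed by flow cytometry for G2/M population.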
SMILES,"IC50 (KB; Homo sapiens, KB, 72 h) [µM]","IC50 (MDA-MB-231; Homo sapiens, MDA-MB-231, 72 h) [µM]","IC50 (A549 [2]; Homo sapiens, A549, 72 h) [µM]",IC50 (KB; kb) [µM],IC50 (MDA-MB-231; mda-mb-231) [µM],IC50 (A549 [2]; a549) [µM],"IC50 ([1]; Homo sapiens, KBVIN, 72 h) [µM]",Activity (A549 [3]),IC50 [1] [µM]
COc1cc(/C=C2\C(=O)OC\C2=C\c2ccc3c(c2)OCO3)cc(OC(=O)[C@@H](N)Cc2ccccc2)c1OC,> 40,> 40,> 40,–,–,–,> 40,–,–
COc1cc(/C=C2\C(=O)OCC2Cc2ccc3c(c2)OCO3)cc(OC(=O)[C@@H](N)Cc2ccccc2)c1OC (stereo not given in full),5.4,8.8,4.8,–,–,–,4.95,–,–
COc1cc(/C=C2\C(=O)OC\C2=C\c2ccc3c(c2)OCO3)cc(O)c1OC,34,> 40,31.2,–,–,–,29,–,–
COc1cc(/C=C2\C(=O)OCC2Cc2ccc3c(c2)OCO3)cc(OC)c1OC(=O)[C@@H](N)Cc1ccccc1 (stereo not given in full),9.2,9.73,5.97,–,–,–,7.59,–,–
COc1cc(/C=C2\C(=O)OC\C2=C\c2ccc3c(c2)OCO3)cc(OC)c1O,> 40,> 40,> 40,–,–,–,> 40,–,–
COc1cc(/C=C2\C(=O)OC\C2=C\c2ccc3c(c2)OCO3)cc(OC)c1OC,34,> 40,35.2,–,–,–,28.3,–,–
COc1cc(/C=C2\C(=O)OC\C2=C\c2ccc3c(c2)OCO3)cc(OC)c1OC(=O)CN(C)C,> 40,> 40,> 40,–,–,–,> 40,–,–
COc1ccc(/C=C\c2cc(OC)c(OC)c(OC)c2)cc1O,–,–,–,–,–,–,–,Dose-dependent effect,–
Cc1cc(/C=C2\C(=O)OCC2Cc2ccc3c(c2)OCO3)ccc1F (stereo not given),6.47,8.81,5.72,–,–,–,5.51,–,–
COc1cc(/C=C2\C(=O)OCC2Cc2ccc3c(c2)OCO3)cc(OC(=O)CN(C)C)c1OC (stereo not given) [listing 1 of 3 here],–,–,–,–,–,–,–,Dose-dependent effect,–
COc1cc(/C=C2\C(=O)OC\C2=C\c2ccc3c(c2)OCO3)cc(OC)c1OC(=O)[C@@H](N)Cc1ccccc1,> 40,> 40,> 40,–,–,–,> 40,–,–
Cc1cc(/C=C2\C(=O)OC\C2=C\c2ccc3c(c2)OCO3)ccc1F,> 40,> 40,> 40,–,–,–,> 40,–,–

# The next lines start with results.
"IC50 (KB; Homo sapiens, KB, 72 h) [µM]","IC50 (MDA-MB-231; Homo sapiens, MDA-MB-231, 72 h) [µM]","IC50 (A549 [2]; Homo sapiens, A549, 72 h) [µM]",IC50 (KB; kb) [µM],IC50 (MDA-MB-231; mda-mb-231) [µM],IC50 (A549 [2]; a549) [µM],SMILES,"IC50 ([1]; Homo sapiens, KBVIN, 72 h) [µM]",Activity (A549 [3]),IC50 [1] [µM]
9.9,5.88,5.5,–,–,–,COc1cc(/C=C2\C(=O)OCC2Cc2ccc3c(c2)OCO3)cc(OC)c1OC (racemic),5.51,Dose-dependent effect,–
–,–,–,8.71,9.37,5.93,COc1cc(/C=C2\C(=O)OCC2Cc2ccc3c(c2)OCO3)cc(OC)c1OC(=O)CN(C)C (stereo not given) [listing 1 of 2 here],–,–,7.06
5.18,8.55,4.32,–,–,–,COc1cc(/C=C2\C(=O)OCC2Cc2ccc3c(c2)OCO3)cc(O)c1OC (stereo not given),4.84,–,–
11.5,> 40,6.17,–,–,–,COc1cc(/C=C2\C(=O)OCC2Cc2ccc3c(c2)OCO3)cc(OC)c1O (stereo not given),6.78,–,–
–,–,6.15,18.1,29,–,COc1cc(/C=C2\C(=O)OCC2Cc2ccc3c(c2)OCO3)cc(OC)c1OC(=O)CN(C)C (stereo not given) [listing 2 of 2 here],–,–,17.6
4.98,9.04,–,–,–,3.32,COc1cc(/C=C2\C(=O)OCC2Cc2ccc3c(c2)OCO3)cc(OC(=O)CN(C)C)c1OC (stereo not given) [listing 2 of 3 here],4.51,–,–
> 40,> 40,> 40,–,–,–,COc1cc(/C=C2\C(=O)OC\C2=C\c2ccc3c(c2)OCO3)cc(OC(=O)CN(C)C)c1OC,> 40,–,–
–,–,5.02,5.53,8.91,–,COc1cc(/C=C2\C(=O)OCC2Cc2ccc3c(c2)OCO3)cc(OC(=O)CN(C)C)c1OC (stereo not given) [listing 3 of 3 here],–,–,5.34
